Reference: ChEMBL document CHEMBL4376884, “Toward a Rational Design of Polyamine-Based Zinc-Chelating Agents for Cancer Therapies” (J Med Chem, 2020)
The source made the active and inactive calls. No cut-off for these calls is given here.

Tests used:
LN-229 [1] = assay: Cell cycle arrest in human LN229 cells assessed as cell accumulation at G2/M phase at 10 uM incubated for 24 hrs by propidium iodide staining based flow cytometry analysis relative to control; format: functional
Jurkat = assay: Induction of apoptosis in human Jurkat cells assessed as increase in caspase-3/7 activation at 10 uM incubated for 48 hrs by luminometric caspase-glo 3/7 assay; format: functional, cell-based
Outline: (§1)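 Cells in RPMI or DMEM with 10% heat-inactivated FBS and penicillin/streptomycin, 37 °C, 5% CO2, treated with 10 µM compound for 48 h. Caspase-3 and caspase-7 activity read by luminescent Caspase-Glo 3/7 assay, reported as fold induction over untreated cells; mean ± SD of three independent experiments, each in triplicate.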

[2] = Metal chelating activity assessed as Zn2+-compound complex formation by measuring stability constant for ZnL(OH) using pre-Zn2+-complexed compound (ZnL) in 0.15M NaCl at 298.1K by potentiometric titration analysis
Outline: (§2)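 Glass-electrode potentiometric titration with an Ag/AgCl reference in saturated KCl. The electrode was calibrated as an [H+] probe against standardized HCl with CO₂-free NaOH, using Gran's method (pKw 13.73(1)). Range was pH 2.0–11.0, with metal and ligand at 1×10⁻³ to 5×10⁻³ M in 1:1 ratio. At least two curves per compound were merged and fitted with HYPERQUAD.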

[3] = Metal chelating activity assessed as Zn2+-compound complex formation by measuring stability constant for ZnHL using pre-Zn2+-complexed compound (ZnL) in 0.15M NaCl at 298.1K by potentiometric titration analysis; outline: as §2
[4] = Metal chelating activity assessed as Zn2+-compound complex formation by measuring stability constant for ZnL in 0.15M NaCl at 298.1K by potentiometric titration analysis; outline: as §2
PC-3 [5] = assay: Induction of cell morphological changes in human PC3 cells assessed as cell shrinkage at 10 uM incubated for 24 to 48 hrs by phase contrast microscopy; format: functional, cell-based
Outline: (§3)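 LN229 and PC3 cells exposed to 10 µM compound for the indicated time-points, then imaged live by phase-contrast microscopy for morphology.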

U-87 MG = assay: Induction of apoptosis in human U87MG cells assessed as increase in caspase-3/7 activation at 10 uM incubated for 48 hrs by luminometric caspase-glo 3/7 assay; format: functional, cell-based; settings: U-87MG ATCC; outline: as §1
PC-3 [6] = assay: Induction of apoptosis in human PC3 cells assessed as early apoptotic cells at 10 uM incubated for 24 hrs by annexin V-FITC and propidium iodide staining based flow cytometry analysis (reference value: 0.24 %); format: functional
PC-3 [7] = assay: Antiproliferative activity against human PC3 cells assessed as reduction in cell viability incubated for 48 hrs by cell titer-glo assay; format: functional, cell-based; settings: PC-3, 48 h
Outline: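 Dose-response: cells plated, treated 24 h later for 48 h, then ATP measured by CellTiter-Glo luminescence. IC50 given as mean ± SD from three independent experiments, each in triplicate. Fibroblasts came from individuals. Cells were kept in RPMI or DMEM with 10% heat-inactivated FBS and penicillin/streptomycin at 37 °C, 5% CO2.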

Granta-519 = assay: Induction of apoptosis in human GRANTA-519 cells assessed as increase in caspase-3/7 activation at 10 uM incubated for 48 hrs by luminometric caspase-glo 3/7 assay; format: functional, cell-based; outline: as §1
LN-229 [8] = assay: Induction of mitochondrial membrane potential loss in human LN229 cells at 10 uM measured upto 48 hrs by JC-1 staining based flow cytometry analysis; format: functional, cell-based
Outline: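 LN229 cells seeded at 5×10^5 cells/mL and adhered overnight, then given medium with 10 µM compound for the indicated time-points. Readout is mean FL3 (aggregate, 590 nm)/FL1 (monomer, 530 nm) fluorescence ratio; mean ± SD of three determinations.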

JeKo-1 = assay: Induction of apoptosis in human JeKo1 cells assessed as increase in caspase-3/7 activation at 10 uM incubated for 48 hrs by luminometric caspase-glo 3/7 assay; format: functional, cell-based; outline: as §1
[9] = Metal chelating activity assessed as Zn2+-compound complex formation by measuring stability constant for ZnHL in 0.15M NaCl at 298.1K by potentiometric titration analysis; outline: as §2
DNA = assay: Induction of DNA damage in human Z138 cells assessed as gammaH2AX phosphorylation at Ser139 residue at 10 uM incubated for 4 hrs by Flow cytometry analysis; format: cell-based
Outline: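 Z-138 and LN229 cells treated 4 h with 10 µM compound or 1 µM doxorubicin. Fixed in 3.7% formaldehyde on ice, permeabilized with 0.2% Triton X, stained with rabbit anti-pS139 H2A.X (1:400) and Alexa 555 secondary, then analysed by flow cytometry. Fold γH2AX fluorescence versus untreated; mean ± SD of three experiments.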

[10] = Metal chelating activity assessed as Zn2+-compound complex formation by measuring stability constant for ZnL(OH) in 0.15M NaCl at 298.1K by potentiometric titration analysis; outline: as §2
PC-3 [11] = assay: Antiproliferative activity against human PC3 cells assessed as reduction in cell viability at 10 uM incubated for 48 hrs by cell titer-glo assay; format: functional, cell-based
Outline: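 Cells plated and treated 24 h later with 10 µM compound for 48 h; viable cells quantified by CellTiter-Glo ATP luminescence. Expressed as percentage of viable cells relative to untreated; mean ± SD of three independent experiments, each in triplicate.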

PC-3 [12] = assay: Induction of cell morphological changes in human PC3 cells assessed as loss of cell adherence at 10 uM incubated for 24 to 48 hrs by phase contrast microscopy; format: functional, cell-based; outline: as §3
PC-3 [13] = assay: Cell cycle arrest in human PC3 cells assessed as cell accumulation at G2/M phase at 10 uM incubated for 48 hrs by propidium iodide staining based flow cytometry analysis relative to control; format: functional
[14] = Metal chelating activity assessed as Zn2+-compound complex formation by measuring stability constant for ZnL(OH) using pre-Zn2+-complexed compound (ZnL) in 0.15M NaCl and hydroalcoholic solutions (H2O/EtOH 70:30) at 298.1K by potentiometric titration analysis; outline: as §2
[15] = Metal chelating activity assessed as Zn2+-compound complex formation by measuring stability constant for ZnL(OH) in 0.15M NaCl and hydroalcoholic solutions (H2O/EtOH 70:30) at 298.1K by potentiometric titration analysis; outline: as §2
[16] = Metal chelating activity assessed as Zn2+-compound complex formation by measuring stability constant for ZnL in 0.15M NaCl and hydroalcoholic solutions (H2O/EtOH 70:30) at 298.1K by potentiometric titration analysis; outline: as §2

Compound	Activity (LN-229 [1]) [%]	Activity (Jurkat)	Activity (PC-3 [5])	Activity (U-87 MG)	Activity (PC-3 [6]) [%]	IC50 (PC-3 [7]) [µM]	Activity (Granta-519)	Activity (LN-229 [8])	Activity (JeKo-1)	Activity (DNA)	Activity (PC-3 [11])	Activity (PC-3 [12])	Activity (PC-3 [13]) [%]	also measured
c1ccc(CNCCN(CCNCc2ccccn2)Cc2ccc3ccccc3c2)nc1	22.1	Active	Active	Active	0.63	11	Active	Active	Active	inactive	Active	Active	14.1	log K [2]: -10.8; log K [3]: 3.65; log K [4]: 13; log K [9]: 16.7; log K [10]: 2.25
CN(CCNCc1ccccn1)CCNCc1ccccn1	22.1	Active	Active	Active	0.8	11.2	Active	Active	Active	inactive	Active	Active	16	log K [14]: -10.6; log K [15]: 2.81; log K [16]: 13.4
